Assay [1] has as its target T1, human erythrocyte anion exchange protein (band 3) (Homo sapiens, UniProt P02730).
T1 sequence (P02730 1-911): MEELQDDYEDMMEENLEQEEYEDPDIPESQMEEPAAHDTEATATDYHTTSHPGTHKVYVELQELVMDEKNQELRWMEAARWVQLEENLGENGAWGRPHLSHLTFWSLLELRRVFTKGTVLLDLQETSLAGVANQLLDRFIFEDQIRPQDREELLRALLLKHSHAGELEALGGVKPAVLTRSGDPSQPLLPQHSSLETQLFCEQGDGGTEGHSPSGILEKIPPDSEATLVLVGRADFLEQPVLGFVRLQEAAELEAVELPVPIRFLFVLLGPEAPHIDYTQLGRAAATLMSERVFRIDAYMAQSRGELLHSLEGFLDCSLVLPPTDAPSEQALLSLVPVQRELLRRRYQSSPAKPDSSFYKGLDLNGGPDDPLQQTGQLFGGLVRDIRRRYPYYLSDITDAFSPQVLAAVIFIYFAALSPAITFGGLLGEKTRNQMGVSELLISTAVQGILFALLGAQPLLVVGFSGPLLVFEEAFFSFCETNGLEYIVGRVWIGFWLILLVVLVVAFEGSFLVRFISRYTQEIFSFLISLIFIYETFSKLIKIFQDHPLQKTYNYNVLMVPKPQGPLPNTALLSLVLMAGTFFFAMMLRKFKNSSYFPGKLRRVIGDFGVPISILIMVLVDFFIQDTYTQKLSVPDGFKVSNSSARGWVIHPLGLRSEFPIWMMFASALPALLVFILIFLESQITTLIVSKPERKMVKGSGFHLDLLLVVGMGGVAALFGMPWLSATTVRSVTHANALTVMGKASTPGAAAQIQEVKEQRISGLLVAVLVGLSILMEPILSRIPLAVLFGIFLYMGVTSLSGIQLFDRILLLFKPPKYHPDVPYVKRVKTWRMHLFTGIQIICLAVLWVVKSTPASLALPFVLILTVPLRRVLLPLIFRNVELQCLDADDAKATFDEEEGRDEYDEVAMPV
The assay is classed as cell-based. Conditions: Table III mean. Put shortly: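 Washed cells in 60K-Hi (pH 7.2) were pretreated 45 min at 37°C, 10% hematocrit, with 2.5 uM (low pH) or 5 uM (high pH) H2DIDS. They were albumin-washed, nystatin-treated (75 ug/ml, 10 min each in 60K-Hi then 60K-Lo, 0°C) and washed into 60K-Lo at pH 7.2 or 9.0. 36Cl efflux with graded H2DIDS and Cl ratios were measured at 0°C in those media. ID50 came from Dixon-plot x-intercepts.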

The target of assay [2] is T1, human erythrocyte anion exchange protein (band 3). Briefly: H2DIDS inhibition of chloride exchange in resealed ghosts with Cli < Clo, 0C. The assay is classed as cell-based. The essentials:
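Washed cells were lysed at 0°C in 3.5 mM acetic acid, 4 mM MgSO4, 1 mM EGTA. Tris/KCl/sodium citrate was added for 10 or 60 mM internal Cl; after 10 min at 0°C, ghosts were resealed 45 min at 37°C. They were washed in 60 mM NaCl, 60 mM Na citrate, 5 mM HEPES, 5 mM glucose, MgSO4, pH 7.2. 36Cl efflux with graded H2DIDS was measured at 0°C; ID50 came from Dixon-plot x-intercepts.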

For assay [3], the system named is red cells (valinomycin-induced Rb+ exchange). Put plainly: 86Rb exchange with valinomycin, 0C. The assay is classed as cell-based, human. The essentials: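 Human red cells washed in 150 mM NaCl, 2 mM KCl, 20 mM HEPES pH 7.4, then loaded 17 h at 37°C (50% hematocrit) with ~5 uCi/ml 86Rb in 5 mM adenosine/chloramphenicol buffer. Efflux ran at 0°C, 0.1% hematocrit, in 48 mM NaCl/112 mM KCl/5 mM HEPES pH 7.2 with 1.33% ethanol. Valinomycin was added last, with or without 10 uM DIDS. Timed samples were centrifuged to give the efflux rate constant.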

Assay [4] deals with red cells (net chloride permeability). Briefly: Net KCl flux with valinomycin into low chloride medium, 0C. Type of assay: cell-based, human. Put shortly:
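Nystatin-treated high-Cl cells were washed in 150K, then 10K-Hi. Net K+ efflux was measured at 0°C, 0.1% hematocrit, in 10K-Hi with 1.33% ethanol, started by adding graded valinomycin, with or without 10 uM DIDS. K+ was read by flame photometry and taken as net KCl efflux. PK/PCl came from Goldman-equation fits, with PK linear in valinomycin and PK = 0.5 PRb.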

Read-outs that look alike come from different tables or passages of the source.

With `O=S(=O)(O)c1cc(N=C=S)ccc1CCc1ccc(N=C=S)cc1S(=O)(=O)O` [H2DIDS, 4,4'-diisothiocyano-1,2-diphenylethane-2,2'-disulfonic acid], the “ID50* (no chloride gradient), mean” value turned out to be 0.24 AM in assay [1] (extracellular Cl 60 mM, intracellular Cl ~60 mM, 0C) and 0.15 AM in assay [2] (Table II mean, extracellular Cl 60 mM, intracellular Cl ~60 mM, 0C). Also, the “ID50 (chloride gradient induced by increasing pH), mean” value in assay [1] (intracellular Cl averaged 14.4 mM, mean Clo/Cli 4.66, 0C) is 0.47 AM. For the same compound, the “ID50/ID50*, mean” value came out at 2.00 in assay [1] (mean Clo/Cli 4.66) and 1.41 in assay [2] (Table II mean, mean Clo/Cli 2.35). Further, the “ID50 (with chloride gradient Clo > Cli), mean” value in assay [2] (Table II mean, intracellular Cl averaged 27.8 mM, mean Clo/Cli 2.35, 0C) is 0.21 AM. In addition, the “increase in ID50 caused by high pH” value in assay [2] (pH 9.0 versus pH 7.2, chloride ratio nearly invariant with pH) stood at 30%.
The compound `CC(C)[C@@H]1NC(=O)[C@H](C)OC(=O)[C@@H](C(C)C)NC(=O)[C@@H](C(C)C)OC(=O)[C@H](C(C)C)NC(=O)[C@H](C)OC(=O)[C@@H](C(C)C)NC(=O)[C@@H](C(C)C)OC(=O)[C@H](C(C)C)NC(=O)[C@H](C)OC(=O)[C@@H](C(C)C)NC(=O)[C@@H](C(C)C)OC1=O` [valinomycin] showed a PRb in assay [3] (Fig. 7, control cells, 10 uM valinomycin) of 0.09134 mmol/kg Hb - min - mM. Moreover, the PK/PCl ratio is 33 in assay [4] (10 uM valinomycin, 10K-Hi medium, assuming PK = 0.5 PRb); over 20 in assay [4] (valinomycin, other experiments, medium with 150 mM NaCl and 10 mM KCl).
Consider `O=S(=O)(O)c1cc(N=C=S)ccc1C=Cc1ccc(N=C=S)cc1S(=O)(=O)O` [DIDS, 4,4'-diisothiocyano-stilbene-2,2'-disulfonic acid], for which, in assay [3] (DIDS 10 uM, valinomycin-induced Rb+ exchange), the “effect on Rb+ exchange” value was “no significant effect”. In assay [3] (Fig. 7, 10 uM valinomycin with 10 uM DIDS present), this compound gave a PRb of 0.09216 mmol/kg Hb - min - mM. For the same compound, in assay [4] (in the presence of 10 uM DIDS, high valinomycin concentrations), the “plateau net KCl efflux” value is “greatly reduced”.

For the origin of these results see PMC2215654 (The Journal of General Physiology, 1984).
